Values belong to the compound of their own block, whether it stands above or below them.
Experiments:
[1] = target: T1, Amine oxidase [flavin-containing] B (Homo sapiens, UniProt P27338); type: cell-based, BTI-TN-5B1-4
T1 sequence (P27338 whole entry): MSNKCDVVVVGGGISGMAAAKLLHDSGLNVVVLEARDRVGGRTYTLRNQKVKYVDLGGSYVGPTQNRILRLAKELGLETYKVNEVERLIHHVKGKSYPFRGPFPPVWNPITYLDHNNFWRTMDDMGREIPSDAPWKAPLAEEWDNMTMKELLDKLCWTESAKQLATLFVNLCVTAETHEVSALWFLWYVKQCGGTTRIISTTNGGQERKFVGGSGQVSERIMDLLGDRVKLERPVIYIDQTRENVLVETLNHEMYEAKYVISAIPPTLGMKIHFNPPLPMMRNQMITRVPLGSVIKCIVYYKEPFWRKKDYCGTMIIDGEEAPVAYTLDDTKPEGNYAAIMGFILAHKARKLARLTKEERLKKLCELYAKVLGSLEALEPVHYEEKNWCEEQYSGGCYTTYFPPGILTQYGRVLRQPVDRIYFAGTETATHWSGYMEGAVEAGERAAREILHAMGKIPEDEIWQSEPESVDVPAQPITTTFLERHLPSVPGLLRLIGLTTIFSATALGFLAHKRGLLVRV

Homo sapiens = organism: Homo sapiens; assay: Selectivity for human MAOB over human MAOA
Procedure, shortened: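 Selectivity index = IC50(hMAO-A)/IC50(hMAO-B), both from Amplex Red/p-tyramine fluorimetric assays on insect-cell recombinant enzymes.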

[2] = target: T2, Amine oxidase [flavin-containing] A (Homo sapiens, UniProt P21397); assay: Inhibition of human recombinant MAOA expressed in BTI-TN-5B1-4 cells at 100 uM by para-tyramine oxidation assay; type: cell-based; conditions: human, bti-tn-5b1-4, 100 µM
T2 sequence (P21397 whole entry): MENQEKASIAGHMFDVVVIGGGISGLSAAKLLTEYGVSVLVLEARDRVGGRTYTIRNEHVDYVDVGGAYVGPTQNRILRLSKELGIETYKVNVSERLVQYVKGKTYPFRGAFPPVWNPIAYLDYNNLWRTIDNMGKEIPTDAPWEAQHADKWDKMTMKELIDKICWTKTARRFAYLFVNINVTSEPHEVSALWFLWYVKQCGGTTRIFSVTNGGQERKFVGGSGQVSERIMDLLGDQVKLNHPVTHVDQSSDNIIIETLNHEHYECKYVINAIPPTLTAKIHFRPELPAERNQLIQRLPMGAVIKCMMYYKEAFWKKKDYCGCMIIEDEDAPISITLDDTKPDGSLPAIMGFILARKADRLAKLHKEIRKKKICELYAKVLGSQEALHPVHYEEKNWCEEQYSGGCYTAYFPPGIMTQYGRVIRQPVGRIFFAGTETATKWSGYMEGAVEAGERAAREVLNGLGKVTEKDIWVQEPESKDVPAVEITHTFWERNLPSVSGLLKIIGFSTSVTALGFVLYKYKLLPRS

[3] = target: T1, Amine oxidase [flavin-containing] B; assay: Inhibition of human recombinant MAOB expressed in BTI-TN-5B1-4 cells at 100 nM after repeated washing by centrifugation-ultrafiltration method; type: cell-based; conditions: BTI-TN-5B1-4, human
Procedure, shortened: (§1)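 Recombinant hMAO-B was incubated with one concentration of inhibitor in 0.05 M sodium phosphate pH 7.4 for 15 min at 37 °C. One aliquot was kept at 4 °C unwashed. The rest was washed three times by 30 kDa ultrafiltration (9000g, 20 min, 4 °C) and resuspended in buffer.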

[4] = target: T1, Amine oxidase [flavin-containing] B; assay: Inhibition of human recombinant MAOB expressed in BTI-TN-5B1-4 cells at 100 nM before washing by centrifugation-ultrafiltration method; type: cell-based; conditions: BTI-TN-5B1-4, human
Procedure, shortened: as §1

[5] = target: T1, Amine oxidase [flavin-containing] B; assay: Inhibition of human MAOB
Procedure, shortened: (§2)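 Recombinant human MAO-A or -B as microsomes from baculovirus-infected BTI-TN-5B1-4 insect cells, dosed to oxidize 165 pmol p-tyramine/min in controls (A 1.1 µg, B 7.5 µg protein). Preincubated with inhibitor 15 min at 37 °C in 0.05 M sodium phosphate pH 7.4. Started with 1 mM p-tyramine, 200 µM Amplex Red, 1 U/ml HRP (final). Resorufin fluorescence (ex 545/em 590 nm) read over 15 min at 37 °C, background subtracted.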

[6] = target: T2, Amine oxidase [flavin-containing] A; assay: Inhibition of human MAOA
Procedure, shortened: as §2

[7] = target: T1, Amine oxidase [flavin-containing] B; assay: Inhibition of human recombinant MAOB expressed in BTI-TN-5B1-4 cells at 1 mM by para-tyramine oxidation assay; type: cell-based; conditions: bti-tn-5b1-4, 1000 µM
[8] = target: T2, Amine oxidase [flavin-containing] A; assay: Inhibition of human recombinant MAOA expressed in BTI-TN-5B1-4 cells at 500 uM before washing by centrifugation-ultrafiltration method; type: cell-based; conditions: BTI-TN-5B1-4, human

IC50 [1]: 0.13 µM | Ratio IC50 (Homo sapiens): > 769 | inhibition (INH) [2]: Not Active | inhibition at 0.1 µM [3]: 36.5% | inhibition at 0.1 µM [4]: 38.4%
SMILES: Cc1ccc2c(c1)OC(c1ccc(F)cc1)CC2=O (racemic)

SMILES: O=c1cc(-c2ccc(O)c(O)c2)oc2cc(O)cc(O)c12 [LUTEOLIN]
IC50 [5]: 59.7 µM | IC50 [6]: 4.9 µM

SMILES: O=C(NCCN1CCOCC1)c1ccc(Cl)cc1 [MOCLOBEMIDE]
inhibition (INH) [7]: Not Active | inhibition at 500 µM [8]: 84.8%

From ChEMBL document CHEMBL1159098, “A new series of flavones, thioflavones, and flavanones as selective monoamine oxidase-B inhibitors” (Bioorg Med Chem, 2010)
